{
  "source": "ChEMBL document CHEMBL2331121",
  "about": "“Design, synthesis, and pharmacological characterization of N- and O-substituted 5,6,7,8-tetrahydro-4H-isoxazolo[4,5-d]azepin-3-ol analogues: novel 5-HT(2A)/5-HT(2C) receptor agonists with pro-cognitive properties” (J Med Chem, 2013)",
  "key": {"[1]": {"biological_target": "T1, 5-hydroxytryptamine receptor 2C (Rattus norvegicus) (UniProt P08909)", "T1 sequence (whole entry)": "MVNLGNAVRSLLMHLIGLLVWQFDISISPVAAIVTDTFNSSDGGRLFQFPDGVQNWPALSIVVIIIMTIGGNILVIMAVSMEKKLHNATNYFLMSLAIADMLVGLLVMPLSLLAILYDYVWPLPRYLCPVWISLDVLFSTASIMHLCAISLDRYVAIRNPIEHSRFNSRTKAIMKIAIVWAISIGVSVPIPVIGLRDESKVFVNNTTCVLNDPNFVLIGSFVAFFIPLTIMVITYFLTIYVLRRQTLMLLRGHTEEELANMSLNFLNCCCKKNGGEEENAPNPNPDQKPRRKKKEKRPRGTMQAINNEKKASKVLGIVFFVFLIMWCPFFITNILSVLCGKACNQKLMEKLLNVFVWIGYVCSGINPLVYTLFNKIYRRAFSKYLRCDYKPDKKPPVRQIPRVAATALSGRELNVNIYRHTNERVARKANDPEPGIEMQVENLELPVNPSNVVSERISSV", "test": "Displacement of [125I]-N-(p-I-Bn)-THAZ from 5HT2C receptor in Sprague-Dawley rat midbrain membrane at 100 uM after 40 mins by autoradiography", "assay_type": "tissue-based"}, "Mus musculus [2]": {"system": "Mus musculus", "test": "Procognitive effect in C57Bl/6J mouse assessed as time spent in novel arm at 0.43 mg/kg, po administered 30 mins prior to acquisition trial measured after 24 hrs in presence of SB242084", "assay_type": "functional", "in_short": "(§1)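 Male C57Bl/6J mice aged 8 weeks, two-trial place recognition Y-maze. 3 min acquisition with two arms open; 24 h ITI; 3 min retention with all three arms open. Drug given po 30 min before acquisition, vehicle 10% HP-βCD. SB242084 2.1 mg/kg co-administered where stated; doses as free base. Readouts are % distance, arm entries and time in each arm. Familiar arms pooled; one-way ANOVA.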"}, "Mus musculus [3]": {"system": "Mus musculus", "test": "Procognitive effect in C57BI/6J mouse assessed as time spent in familiar arm at 0.43 mg/kg, po administered 30 mins prior to acquisition trial measured after 24 hrs in presence of SB242084", "assay_type": "functional", "in_short": "as §1"}, "Mus musculus [4]": {"system": "Mus musculus", "test": "Procognitive effect in C57Bl/6J mouse assessed as number of novel arm entry at 0.43 mg/kg, po administered 30 mins prior to acquisition trial measured after 24 hrs in presence of SB242084", "assay_type": "functional", "in_short": "as §1"}, "Homo sapiens [5]": {"species_on_record": "Homo sapiens", "test": "Selectivity ratio of EC50 for human 5HT2C receptor to EC50 for M1 muscarinic receptor (unknown origin) by FLIPR assay"}, "[6]": {"biological_target": "T2, 5-hydroxytryptamine receptor 2C (Homo sapiens, UniProt P28335)", "T2 sequence (P28335 whole entry)": "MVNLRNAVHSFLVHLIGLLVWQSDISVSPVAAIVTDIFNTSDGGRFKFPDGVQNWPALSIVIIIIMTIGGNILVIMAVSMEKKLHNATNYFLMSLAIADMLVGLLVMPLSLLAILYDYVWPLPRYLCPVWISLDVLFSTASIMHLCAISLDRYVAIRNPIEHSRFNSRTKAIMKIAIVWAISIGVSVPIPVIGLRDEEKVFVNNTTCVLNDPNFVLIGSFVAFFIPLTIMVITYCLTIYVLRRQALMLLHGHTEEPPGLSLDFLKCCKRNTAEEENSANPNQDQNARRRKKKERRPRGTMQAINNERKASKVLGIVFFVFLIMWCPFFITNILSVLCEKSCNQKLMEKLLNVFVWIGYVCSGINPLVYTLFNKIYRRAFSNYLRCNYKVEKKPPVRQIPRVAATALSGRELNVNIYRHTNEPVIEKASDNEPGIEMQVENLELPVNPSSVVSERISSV", "test": "Displacement of [3H]mesulergine from human 5HT2C receptor expressed in tsA201 cell membranes after 1 hr by scintillation counting analysis"}, "Mus musculus [7]": {"system": "Mus musculus", "test": "Procognitive effect in C57Bl/6J mouse assessed as distance traveled in the novel arm at 0.43 mg/kg, po administered 30 mins prior to acquisition trial measured after 24 hrs in presence of SB242084 (reference value: 37 +/-5.8%)", "assay_type": "functional", "in_short": "as §1"}, "[8]": {"biological_target": "T1, 5-hydroxytryptamine receptor 2C (Rattus norvegicus)", "test": "Displacement of [125I]-N-(p-I-Bn)-THAZ from 5HT2C receptor in Sprague-Dawley rat cortical membrane at 100 uM after 40 mins by autoradiography"}, "Mus musculus [9]": {"system": "Mus musculus", "test": "Procognitive effect in C57Bl/6J mouse assessed as time spent in familiar arm at 0.43 mg/kg, po administered 30 mins prior to acquisition trial measured after 24 hrs by Y-maze test", "assay_type": "functional", "in_short": "as §1"}, "[10]": {"biological_target": "T3, 5-hydroxytryptamine receptor 2A (Homo sapiens, UniProt P28223)", "T3 sequence (P28223 whole entry)": "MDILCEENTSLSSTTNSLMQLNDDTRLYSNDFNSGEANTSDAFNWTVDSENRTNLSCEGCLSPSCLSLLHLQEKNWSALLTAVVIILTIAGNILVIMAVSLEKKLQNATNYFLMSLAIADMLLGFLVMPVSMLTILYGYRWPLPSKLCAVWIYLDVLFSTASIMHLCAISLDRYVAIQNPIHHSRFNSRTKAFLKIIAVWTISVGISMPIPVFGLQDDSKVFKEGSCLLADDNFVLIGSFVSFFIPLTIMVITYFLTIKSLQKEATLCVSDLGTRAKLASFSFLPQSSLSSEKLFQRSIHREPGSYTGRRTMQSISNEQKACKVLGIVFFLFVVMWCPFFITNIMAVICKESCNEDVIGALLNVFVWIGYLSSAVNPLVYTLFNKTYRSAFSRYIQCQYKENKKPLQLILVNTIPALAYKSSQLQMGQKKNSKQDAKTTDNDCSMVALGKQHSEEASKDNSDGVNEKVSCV", "test": "biochemical", "assay_type": "cell-based, tsA201", "conditions": "read-out: Ki"}, "Mus musculus [11]": {"system": "Mus musculus", "test": "Procognitive effect in C57Bl/6J mouse assessed as distance traveled in the familiar arm at 0.43 mg/kg, po administered 30 mins prior to acquisition trial measured after 24 hrs in presence of SB242084 (reference value: 31.5 +/- 2.9%)", "assay_type": "functional", "in_short": "as §1"}, "[12]": {"biological_target": "T1, 5-hydroxytryptamine receptor 2C (Rattus norvegicus)", "test": "Displacement of [125I]-N-(p-I-Bn)-THAZ from 5HT2C receptor in rat midbrain membrane after 1 hr by scintillation counting analysis", "assay_type": "cell membranes"}, "Mus musculus [13]": {"system": "Mus musculus", "test": "Procognitive effect in C57Bl/6J mouse assessed as distance traveled in the novel arm at 0.43 mg/kg, po administered 30 mins prior to acquisition trial measured after 24 hrs by Y-maze test (reference value: 37 +/- 5.8%)", "assay_type": "functional", "in_short": "as §1"}, "[14]": {"biological_target": "T2, 5-hydroxytryptamine receptor 2C", "test": "Agonist activity at human 5HT2C receptor expressed in HEK293 cells assessed as induction of intracellular calcium release measured for 90 secs by fluorescence assay", "assay_type": "functional, cell-based", "conditions": "read-out: EC50"}, "[15]": {"biological_target": "T3, 5-hydroxytryptamine receptor 2A", "test": "Agonist activity at human 5HT2A receptor expressed in HEK293 cells assessed as accumulation of IP1 incubated for 1 hr at 37 degC followed by 15 mins at RT by TR-FRET assay relative to 5HT", "assay_type": "functional, cell-based", "in_short": "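Polyclonal HEK293 lines stably expressing human 5-HT2A (variant 1) or 5-HT2C (INI isoform), detached and suspended at 1 × 10⁷ cells/mL in HBSS with 20 mM HEPES, 1 mM CaCl₂, 1 mM MgCl₂, pH 7.4. Ligands in buffer with 40 mM LiCl. Incubated 1 h at 37 °C, then 15 min RT. IP1 read by HTRF 665/615 ratio. Triplicate, at least four times.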"}, "Mus musculus [16]": {"system": "Mus musculus", "test": "Procognitive effect in C57Bl/6J mouse assessed as number of novel arm entries at 0.43 mg/kg, po administered 30 mins prior to acquisition trial measured after 24 hrs by Y-maze test", "assay_type": "functional", "in_short": "as §1"}, "Homo sapiens [17]": {"species_on_record": "Homo sapiens", "test": "Selectivity ratio of EC50 for human 5HT2A receptor to EC50 for M1 muscarinic receptor (unknown origin) by FLIPR assay"}, "[18]": {"biological_target": "T2, 5-hydroxytryptamine receptor 2C", "test": "Agonist activity at human 5HT2C receptor expressed in HEK293 cells assessed as accumulation of IP1 incubated for 1 hr at 37 degC followed by 15 mins at RT by TR-FRET assay", "assay_type": "functional, cell-based"}, "[19]": {"biological_target": "T1, 5-hydroxytryptamine receptor 2C (Rattus norvegicus)", "test": "(§2) Displacement of [125I]-N-(p-I-Bn)-THAZ from 5HT2C receptor in rat cerebral cortex membrane after 1 hr by scintillation counting analysis", "assay_type": "cell membranes"}, "[20]": {"biological_target": "T4, 5-hydroxytryptamine receptor 2C (Rattus norvegicus, UniProt P08909)", "T4 sequence (P08909 whole entry)": "T1 sequence (whole entry)", "test": "as §2", "assay_type": "cell membranes"}},
  "note": "The source made the active and inactive calls. No cut-off for these calls is given here.",
  "data": [
    {"compound": "O=c1c2c(on1Cc1ccccc1)CCNCC2", "values": [
      {"measurement": "Activity", "setting": "[1]", "result": "Active"},
      {"measurement": "Activity", "setting": "Mus musculus [2]", "result": 36.6, "unit": "%"},
      {"measurement": "Activity", "setting": "Mus musculus [3]", "result": 31.7, "unit": "%"},
      {"measurement": "Activity", "setting": "Mus musculus [4]", "result": 32.8, "unit": "%"},
      {"measurement": "Ratio EC50", "setting": "Homo sapiens [5]", "result": 20},
      {"measurement": "Ki", "setting": "[6]", "result": 2300, "unit": "nM"},
      {"measurement": "Activity", "setting": "Mus musculus [7]", "result": 34.7, "unit": "%"},
      {"measurement": "Activity", "setting": "[8]", "result": "Active"},
      {"measurement": "Activity", "setting": "Mus musculus [9]", "result": 30.6, "unit": "%"},
      {"measurement": "Ki", "setting": "[10]", "result": 8800, "unit": "nM"},
      {"measurement": "Activity", "setting": "Mus musculus [11]", "result": 32.6, "unit": "%"},
      {"measurement": "Activity", "setting": "[12]", "result": "inactive"},
      {"measurement": "Activity", "setting": "Mus musculus [13]", "result": 40.4, "unit": "%"},
      {"measurement": "EC50", "setting": "[14]", "result": 420, "unit": "nM"},
      {"measurement": "Emax", "setting": "[15]", "result": 95, "unit": "%"},
      {"measurement": "Activity", "setting": "Mus musculus [16]", "result": 38.5, "unit": "%"},
      {"measurement": "Ratio EC50", "setting": "Homo sapiens [17]", "result": 20},
      {"measurement": "EC50", "setting": "[18]", "result": 1700, "unit": "nM"},
      {"measurement": "Activity", "setting": "[19]", "result": "Dose-dependent effect"},
      {"measurement": "Ki", "setting": "[20]", "result": 724, "unit": "nM"}
    ]}
  ]
}
